Bfl-1 A1 inh – inhibitors of the anti-apoptotic protein A1, read as caspase activation. caspase activation, % (no concentration beside the values). AID 2462. 330,000 tested, 0.066% active. MEF A1-2A-BIM cells, Caspase-Glo 3/7 luminescence, 3 h; percent of clofoctol response, vehicle zero;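 active = over half of replicate activation scores above 10%, or exactly half above 10 with the replicate mean above 10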
MC4R barr agon – agonists of human melanocortin 4 receptor (MC4R) beta-arrestin; P32245; activation, % at 8.9 µM; 360,000 tested, 0.98% active; U2OS MC4R beta-arrestin complementation, luminescence; percent of melanotan II response, DMSO zero; AID 540308;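 active = activation above a per-plate cutoff, the mean activation of sample wells on that plate plus 3 SD, cut at about 8% in these data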
Target sequence (P32245 whole entry, looked up): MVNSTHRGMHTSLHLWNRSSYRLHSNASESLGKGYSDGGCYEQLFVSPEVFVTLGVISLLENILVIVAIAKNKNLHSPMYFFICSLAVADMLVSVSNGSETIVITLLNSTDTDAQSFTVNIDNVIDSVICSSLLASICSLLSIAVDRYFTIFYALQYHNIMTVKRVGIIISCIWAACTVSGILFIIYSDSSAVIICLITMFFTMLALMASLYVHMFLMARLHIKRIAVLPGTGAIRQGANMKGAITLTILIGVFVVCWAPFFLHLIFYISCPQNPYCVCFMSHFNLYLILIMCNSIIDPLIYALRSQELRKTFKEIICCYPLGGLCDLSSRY
MC4R antagonist – human MC4R antagonism in cAMP assay; P32245; MC4R-expressing cells, MTII-stimulated cAMP, LANCE TR-FRET; inhibition, % at 6.5 µM; 360,000 tested, 0.48% active; AID 540295;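 active = inhibition above its plate's cutoff, the mean of tested wells on that plate plus 3 SD, cut at about 29% in these data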;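 also: 0% = Melanotan II alone and 100% = Melanotan II plus saturating MCL0020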
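Material: human MC4R-expressing U2OS cells. Probe or stimulus: Melanotan II challenge. Dosing: 6.5 µM single dose. Times: 30-min compound, 1-h challenge, 1-h detection, room temperature. Technique: TR-FRET with Eu-cAMP and labeled anti-cAMP, 671 nm. Replication: singlicate.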
HGIII-sPLA2 inh – Blocks human group III sPLA2 activity; Q9NZ20; inhibition, % at 12.2 µM; AID 743126; QFRET BODIPY PC-A2 liposome hydrolysis, fluorescence; 370,000 tested, 0.56% active;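 active = inhibition above mean plus 3 SD of compounds lying within the high and low control bounds, cut at about 19% in these data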;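 also: 0% = median of test compound wells and 100% = no enzyme DMSO wells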
NTR1 ag – NTR1 (human) agonism; P30989; NTR1-U2OS beta-arrestin-GFP spot imaging, agonist mode; activation, % at 20 µM; 330,000 tested, 0.17% active; AID 493036;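 active = activation at or above 40% of the spot to cytoplasm intensity ratio, with at least 20 cells analyzed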;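 also: 0% = DMSO without peptide and 100% = 100 nM NTR1 peptide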
Target sequence (P30989 whole entry, looked up): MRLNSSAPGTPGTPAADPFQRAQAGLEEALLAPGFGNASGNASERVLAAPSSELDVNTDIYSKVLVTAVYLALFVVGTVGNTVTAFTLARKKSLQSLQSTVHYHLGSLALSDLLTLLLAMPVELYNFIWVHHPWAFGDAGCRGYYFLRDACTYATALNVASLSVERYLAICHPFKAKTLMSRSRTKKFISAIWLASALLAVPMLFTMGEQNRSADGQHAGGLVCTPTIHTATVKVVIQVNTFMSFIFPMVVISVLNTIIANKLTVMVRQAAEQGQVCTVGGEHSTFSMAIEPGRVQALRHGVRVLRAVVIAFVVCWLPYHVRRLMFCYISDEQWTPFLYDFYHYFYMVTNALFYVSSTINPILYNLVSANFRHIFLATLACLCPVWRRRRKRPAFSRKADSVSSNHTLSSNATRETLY
Exocytosis inh – blocks lytic granule exocytosis | TALL-104 LAMP-1 surface exposure, flow cytometry; cells stimulated with thapsigargin and PMA | inhibition, % at 10 µM | 360,000 tested, 0.66% active | AID 651702;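 active = inhibition above about 55%, limit read from the data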
hGIII sPLA2 conf – human GIII-sPLA2 inhibition, confirmation; shares compounds with HGIII-sPLA2 inh; recombinant hGIII-sPLA2, BODIPY PC-A2 QFRET fluorescence; inhibition, % at 12.2 µM; 2,000 tested, 34% active; AID 743280;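 active = mean inhibition across triplicates above the hit cutoff set in the earlier primary screen, cut at about 19% in these data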;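 also: 0% = enzyme with DMSO and 100% = DMSO wells lacking enzyme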
BODIPY interf – counter-screen for HGIII-sPLA2 inhibitors: 535nm fluorescence interference; shares compounds with HGIII-sPLA2 inh; BODIPY FL product fluorescence interference, QFRET; inhibition, % at 12.2 µM; 2,000 tested, 8.5% active;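 active = average inhibition above the solvent-only control mean plus 3 SD, cut at about 6% in these data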;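 also: 0% = DMSO with substrate plus product and 100% = DMSO with substrate alone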
535nm interf DR – 535nm optical interference dose response, HGIII-sPLA2 counter-screen; shares compounds with HGIII-sPLA2 inh; BODIPY FL product fluorescence interference, cell-free; IC50, µM; 240 tested, under 10 active; AID 743455;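 active = IC50 at or below 10 µM; inactive = IC50 above 10 µM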
Active calls of the source: *; x = no result given. Shown are actives, neighbours in structure and some others; about 2.5% of the full set was active somewhere.

SMILES | Bfl-1 A1 inh | MC4R barr agon | MC4R antagonist | HGIII-sPLA2 inh | NTR1 ag | Exocytosis inh | hGIII sPLA2 conf | BODIPY interf | others
Nc1[nH]c(C(=O)c2ccc(Br)cc2)c(-c2ccc(Br)cc2)c1C(=O)N1CCCCC1 | x | x | x | -6.0 | x | x | x | x
CCOC(=O)C1=C(Nc2ccc(Br)cc2)C(=O)N(CC)C1 | x | x | x | 5.4 | x | x | x | x
COc1ccccc1CNC(=O)N1CCC(c2nc3ccc(Cl)cc3[nH]2)CC1 | x | x | x | -2.5 | x | x | x | x
COC(=O)[C@H](CC(C)C)N(CCc1cn(Cc2ccc(C)cc2)nn1)S(=O)(=O)c1ccccc1Br | x | x | x | -12.0 | x | x | x | x
CCOC(=O)/C(=N\Nc1cccc(Cl)c1)Sc1nnc(-c2ccc(OC)cc2)n1C | -0.1 | 0.6 | 24.5 | 22.0* | 1.3 | -1.8 | 16.8 | -4.6
CCCC(=O)Nc1c(-c2ccccc2)c(=O)c(C)nn1-c1ccccc1 | -0.2 | 0.4 | -7.3 | 20.1* | 0.2 | 5.3 | -2.6 | -6.6
COCCOc1ccc(C(F)(F)F)cc1NC(=O)c1ccccc1 | -0.6 | 0.6 | 4.2 | 10.0 | 0.5 | 0.2 | x | x
CCOc1ccccc1NC(=O)c1nnn(CC(=O)Nc2cc(C)cc(C)c2)c1N | 0.3 | -1.1 | -6.5 | -0.1 | -0.1 | -0.9 | x | x
Cc1ccc2nc(SCC(=O)Nc3ccc(C(N)=O)cc3)[nH]c2c1 | 0.1 | 3.8 | 4.1 | 4.0 | 0.8 | 1.0 | x | x
Nc1nc(-c2ccccc2)c(N=Nc2ccc(Cl)cc2)s1 | 0.5 | 0.3 | -1.6 | 19.3* | 0.9 | 0.7 | 34.3* | 7.1*
CC1CCCC(C)N1NC(=S)Nc1ccc(OC(F)F)cc1 (stereo unspecified) | 1.2 | -0.6 | 1.5 | 19.4* | 1.4 | -0.7 | 20.0* | -6.5
c1ccc(-c2ccc(CNc3nc(-c4ccccn4)nnc3-c3ccccc3)cc2)cc1 | x | x | x | 26.9* | x | x | -0.7 | -30.8
N#Cc1ccc(-c2csc(NNC(=O)c3ccc(Br)cc3)n2)cc1 | -0.3 | -2.9 | 1.2 | 45.9* | 0.7 | 0.2 | 35.7* | 10.6*
C[C@@H]1CN([C@@H](C)CO)C(=O)c2cc(Br)cnc2O[C@@H]1CN(C)C(=O)c1ccc(F)cc1 | x | x | x | 6.6 | x | x | x | x
CCc1ccc(C(=O)NCc2ccc(Cl)cc2)cc1 | 2.2 | 5.1 | 14.1 | 20.5* | 0.0 | 1.1 | 6.6 | -6.5
Cc1ccc(CN(C)C[C@H]2OCc3cnnn3CCCC(=O)N([C@H](C)CO)C[C@@H]2C)cc1 | x | x | x | 5.0 | x | x | x | x
CSCCC(NC(=O)c1ccc(Cl)cc1)C(=O)OCC(=O)NCc1ccco1 (stereo unspecified) | -0.2 | -1.6 | 21.6 | -3.5 | -0.1 | -0.2 | x | x
CNc1ccccc1C(=O)OCC(=O)N(CCOC)c1c(N)n(CC(C)C)c(=O)[nH]c1=O | -0.2 | -2.6 | 2.7 | 19.5* | 0.7 | 11.9 | 10.8 | -8.2
COc1ccc(Cl)cc1C(=O)NNC(=O)c1cccc(S(=O)(=O)N(C)C)c1 | 2.4 | -0.2 | 6.0 | 22.1* | -0.6 | -0.8 | -8.0 | -6.1
CCNC(=O)c1cc2c(c(-c3cccc(-c4cncnc4)c3)n1)[C@@H](CCO)N(C(C)=O)C2 | x | x | x | 21.2* | x | 0.6 | -2.2 | -9.6
CCc1ccc(C(=O)NCc2ccc(Cl)cc2Cl)cc1 | -1.1 | -1.5 | 3.3 | -2.0 | 2.4 | -1.1 | x | x
Cc1cccc2nc(CSC(=N)N)c(Br)n12 | 0.1 | 1.6 | -4.5 | 23.6* | 2.8 | -2.5 | 11.0 | -11.2
COc1ccc(N=Nc2ccc(O)c3ncccc23)cc1 | -2.1 | 4.0 | 0.8 | 11.8 | 2.5 | 1.7 | x | x
Cc1nc2c(C)cccn2c1/C(O)=C1\C(=O)C(=O)N(CCN(C)C)C1c1ccccc1 (stereo unspecified) | 0.4 | 2.5 | 15.2 | 19.9* | -1.0 | -1.9 | 5.5 | -0.2
CCOC(=O)c1ccccc1OC(=O)CS(=O)c1ccccc1[N+](=O)[O-] (stereo unspecified) | 0.2 | -0.4 | 4.5 | -4.9 | 0.9 | -0.9 | x | x
SMILES | Bfl-1 A1 inh | MC4R barr agon | MC4R antagonist | HGIII-sPLA2 inh | NTR1 ag | Exocytosis inh | hGIII sPLA2 conf | BODIPY interf | others
CCN(CC)c1ccc(/C=N/NC(=S)NCc2ccccc2)c(O)c1 | 0.1 | 1.5 | 3.4 | 35.6* | 4.9 | -0.9 | 25.4* | 10.9*
Cc1cc2nc(-c3ccc[nH]c3=O)n(Cc3ccccc3F)c2cc1C | 0.6 | -2.2 | 12.3 | 19.3* | x | -0.5 | -2.3 | -12.8
CCOc1cc(/C=N/N=C/c2ccc(O)c(OCC)c2)ccc1O | 1.9 | -1.9 | 7.5 | -5.3 | -0.5 | -5.5 | x | x
Cc1cccc(/C=N/NC(=O)c2c(-c3ccccc3)noc2C)c1O | -0.1 | -4.0 | 1.1 | 33.9* | 0.8 | -5.8 | 15.5 | -1.5
O=C(CNC(=O)c1ccco1)Nc1ccc(N2CCCCCC2)cc1 | -2.4 | -3.4 | -7.8 | 22.5* | 0.2 | 2.7 | 12.2 | 0.3
Cc1ccc(C(C)(C)C)cc1S(=O)(=O)N1CCC(C(=O)N2CCN(c3ccc(O)cc3)CC2)CC1 | -0.4 | -0.9 | 7.9 | -22.0 | 5.0 | 0.9 | x | x
Cc1ccc(/C=N/n2c(COc3ccccc3)n[nH]c2=S)o1 | 0.7 | -2.8 | 3.8 | 19.9* | 3.2 | -2.1 | 24.7* | 2.7
Cc1cccc(/C=N/NC(=O)c2ccc3c(c2)OCCO3)c1O | 1.6 | -1.1 | 19.4 | 30.5* | 3.9 | -0.3 | 19.4* | 2.7
COc1cc(CNC(=O)Nc2nc(C(N)Cc3ccc(Cl)cc3)cs2)cc(OC)c1OC (stereo unspecified) | x | 4.8 | 4.6 | 7.1 | x | 7.2 | x | x
N#C/C(=C/c1ccc(N2CCCCCC2)o1)c1ccc(F)cc1 | 1.6 | -2.5 | 18.1 | x | 4.2 | 23.1 | x | x
CCCOc1ccccc1C1NC(=O)NC(C)=C1C(=O)OCCOC (stereo unspecified) | -0.9 | -0.4 | 2.7 | 20.7* | 0.2 | -2.6 | 1.9 | -1.3
Cc1ccc(-n2c(Cc3cccs3)nnc2SCC(=O)Nc2ccc(OCc3ccccc3)cc2)cc1 | x | x | x | -25.4 | x | x | x | x
CCCCN(CC)C(=O)c1cc2c(=O)[nH]c3ccc(C)cc3c2s1 | -1.4 | -2.0 | 4.7 | -0.7 | 17.5 | -3.7 | x | x
CC(C)C[C@H]1COc2cccc(F)c2S(=O)(=O)N1Cc1cn(Cc2ccco2)nn1 | x | x | x | -0.5 | x | x | x | x
COc1ccc(Cn2ccc3ccc(-c4ccc5ccn(C(=O)C6CC6)c5c4)cc32)cc1 | x | x | x | -7.4 | x | x | x | x
